Results published in publication PMC3747510 (Scientific Reports, 2013).
Values after ≈ are worked out from the molar mass of the structure shown.

Experiments:
MetRS2 = settings: cited from earlier work
S. pneumoniae = assay: Broth microdilution MIC, S. pneumoniae; assay type: cell-based; settings: Streptococcus pneumoniae, 24 h, read-out: MIC, Bacteria, S. pneumoniae
Method in brief: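 S. pneumoniae clinical isolate, from paediatric community-acquired pneumonia. CLSI M7-A7 broth microdilution in Mueller Hinton broth with 2.5% lysed sheep blood, inoculum about 2 × 10^8 CFU/mL. Serial test-compound dilutions, 37°C for 24 h. MIC was the lowest concentration suppressing visible growth.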

| Structure (SMILES) | Activity towards MetRS2 (MetRS2) | MIC (S. pneumoniae) |
| --- | --- | --- |
| C=C(F)c1sc(CNCCCNc2cc(O)c3ccccc3n2)c(C)c1Br [REP8839] | no activity | – |
| CC1(C)S[C@@H]2[C@H](NC(=O)[C@H](N)c3ccccc3)C(=O)N2[C@H]1C(=O)O [Ampicillin, reference compound] | – | 0.0625 µg/mL (≈ 0.179 µM) |
